Experimental data from ChEMBL document CHEMBL5385868, “Bifunctional carbazole derivatives for simultaneous therapy and fluorescence imaging in prion disease murine cell models” (Eur J Med Chem, 2023).
Active and inactive are the calls of the source. No cut-off for these calls is given here.

Key:
[1] = Cytotoxicity against RML infected mouse ScGT1 cells assessed as reduction in cell viability at 10 uM measured after 5 days by MTT assay relative to control; format: toxicity, cell-based; settings: scgt1, 120 h, time 5 day
Procedure, shortened: (§1)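 MTT viability in RML-infected ScGT1 cells after 5 days exposure to 0.1, 1 or 10 µM compound, vehicle control. MTT 5 mg/mL in PBS for 3 h at 37 °C, 5% CO2; dissolved in DMSO/2-propanol (1:1), 30 min at room temperature, then plate read; triplicate.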

[2] = Cytotoxicity against RML infected mouse ScGT1 cells assessed as reduction in cell viability at 1 uM measured after 5 days by MTT assay relative to control; format: toxicity, cell-based; settings: scgt1, 120 h, time 5 day; procedure, shortened: as §1
[3] = Cytotoxicity against RML infected mouse ScGT1 cells assessed as reduction in cell viability at 0.1 uM measured after 5 days by MTT assay relative to control; format: toxicity, cell-based; settings: scgt1, 120 h, time 5 day; procedure, shortened: as §1
[4] = Anti-prion activity against RML infected mouse ScGT1 cell lysate assessed as PrPSc residual level at 10 uM measured after 5 days by Western blot analysis relative to control; format: functional; settings: time 5 day
Procedure, shortened: (§2)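 RML-infected ScGT1 cells, confluent, split 1:10 and seeded in triplicate; compound (DMSO stock diluted in water) added to medium two days after seeding at 0.1, 1 or 10 µM, vehicle control; 5 days treatment. Lysates (1 mg/mL) digested with 20 µg/mL PK, 1 h, 37 °C, stopped with PMSF, ultracentrifuged; pellets blotted with anti-PrP Fab D18. PrPSc remaining expressed relative to untreated lysates.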

[5] = Anti-prion activity against RML infected mouse ScGT1 cell lysate assessed as PrPSc residual level at 1 uM measured after 5 days by Western blot analysis relative to control; format: functional; settings: time 5 day; procedure, shortened: as §2
[6] = Anti-prion activity against RML infected mouse ScGT1 cell lysate assessed as PrPSc residual level at 0.1 uM measured after 5 days by Western blot analysis relative to control; format: functional; settings: time 5 day; procedure, shortened: as §2
[7] = (§3) Anti-prion activity against RML infected mouse ScGT1 cells assessed as inhibition of PrPSc formation measured after 5 days by Western blot analysis; format: functional; settings: dose 0.1-10 µM; time 5 day; procedure, shortened: as §2
[8] = system: GT1; experiment: Anti-prion activity against mouse GT1 cells assessed as reduction in PrPSc level at 0.1 to 10 uM measured after 5 days by Western blot analysis; format: functional, cell-based; settings: dose 0.1-10 µM, time 5.0 day
[9] = Anti-prion activity against RML infected mouse ScGT1 cell assessed as PrPSc clearance level measured after 5 days by Western blot analysis; format: functional, cell-based; settings: ScGT1, 120 h; procedure, shortened: as §2
[10] = Anti-prion activity against RML infected mouse ScGT1 cells assessed as reduction in PrPSc level measured after 5 days by Western blot analysis; format: functional, cell-based; settings: ScGT1, 120 h; procedure, shortened: as §2
[11] = system: ScGT1; experiment: as §3; format: functional; settings: dose 0.1-10 µM, time 5.0 day; procedure, shortened: as §2
[12] = system: N2a; experiment: Effect on N2a mouse cells assessed appearance of protein aggregates measured after 60 mins by fluorescence based confocal microscopy based analysis; format: functional, cell-based
Procedure, shortened: (§4)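 N2a cells on coverslips at semi-confluence for 24 h, fixed in 4% paraformaldehyde, permeabilised with 0.2% Triton X-100, denatured with 6 M GdnHCl for 10 min, blocked with 1% BSA, then stained with 0.025% compound for 60 min. Anti-PrP mAb W226 as counterstain, DAPI for nuclei; confocal imaging with FITC/TRITC filters.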

[13] = biological target: Major prion protein (Mus musculus) (UniProt P04925); experiment: Inhibition of full length recombinant mouse PrP (89 to 231 residues) expressed in Escherichia coli BL21 (DE3) cells to PrPSc conversion assessed as RML amplification at 10 uM in presence of PMCA
Sequence of Major prion protein (Mus musculus) (P04925 whole entry, the tested form may be a part): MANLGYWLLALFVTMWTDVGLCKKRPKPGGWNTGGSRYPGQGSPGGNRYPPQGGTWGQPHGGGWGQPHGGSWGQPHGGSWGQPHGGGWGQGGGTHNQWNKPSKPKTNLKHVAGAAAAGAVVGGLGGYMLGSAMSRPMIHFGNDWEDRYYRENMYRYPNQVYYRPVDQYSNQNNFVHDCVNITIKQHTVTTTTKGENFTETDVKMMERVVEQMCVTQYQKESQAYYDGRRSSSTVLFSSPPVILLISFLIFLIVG

[14] = biological target: Major prion protein (Mus musculus) (UniProt P04925); experiment: Inhibition of full length recombinant mouse PrP (89 to 231 residues) expressed in Escherichia coli BL21 (DE3) cells to PrPSc conversion assessed as RML amplification at 10 uM
[15] = system: N2a; experiment: Effect on N2a mouse cells assessed appearance of protein clusters measured after 60 mins by fluorescence based confocal microscopy based analysis; format: functional, cell-based; procedure, shortened: as §4
[16] = biological target: Major prion protein (Mus musculus) (UniProt P04925); experiment: Inhibition of full length recombinant mouse PrP (89 to 231 residues) expressed in Escherichia coli BL21 (DE3) cells to PrPSc conversion assessed as vCJD prion amplification at 10 uM in presence of PMCA
Procedure, shortened: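 vCJD prions serially diluted 10^-5 to 10^-8 into 10% brain homogenate from Tg(MHu2M) mice expressing chimeric human-murine PrP, in conversion buffer with 0.05% digitonin. Substrate supplemented with PBS or 10 µM compound. PMCA: incubation at 37/40 °C with 40 s sonication pulses at 270–280 W.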

[17] = biological target: Major prion protein (Mus musculus) (UniProt P04925); experiment: Inhibition of full length recombinant mouse PrP (89 to 231 residues) expressed in Escherichia coli BL21 (DE3) cells to PrPSc conversion assessed as vCJD prion amplification at 10 uM
[18] = Anti-prion activity against 22L prion infected mouse ScGT1 cells assessed as reduction in PrPSc level measured after 5 days by Western blot analysis; format: functional, cell-based; settings: ScGT1, 120 h
Procedure, shortened: (§5)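 22L-infected ScGT1 or ScN2a cells given compound in medium (vehicle ≤0.001% DMSO), triplicate. Lysates digested with 20 µg/mL PK for 1 h at 37 °C, stopped with PMSF, ultracentrifuged; PK-resistant PrP detected by Western blot with anti-PrP Fab D18 and HRP-conjugated secondary, ECL read-out.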

[19] = system: ScN2a; experiment: Anti-prion activity against 22L prion infected mouse ScN2a cells assessed as reduction in PrPSc level measured after 5 days by Western blot analysis; format: functional, cell-based; settings: 120 h; procedure, shortened: as §5
[20] = biological target: Major prion protein (Mus musculus) (UniProt P04925); experiment: Inhibition of full length recombinant mouse PrP (89 to 231 residues) expressed in Escherichia coli BL21 (DE3) cells to PrPSc conversion assessed as lag time for protein aggregation at 4 uM measured after 72 hrs by spectramax fluorescence microplate reader analysis
[21] = biological target: Major prion protein (Mus musculus) (UniProt P04925); experiment: Inhibition of full length recombinant mouse PrP (89 to 231 residues) expressed in Escherichia coli BL21 (DE3) cells to PrPSc conversion assessed as lag time for protein aggregation at 20 uM measured after 72 hrs by spectramax fluorescence microplate reader analysis
[22] = biological target: Major prion protein (Mus musculus) (UniProt P04925); experiment: Inhibition of full length recombinant mouse PrP (89 to 231 residues) expressed in Escherichia coli BL21 (DE3) cells to PrPSc conversion assessed as lag time for protein aggregation at 40 uM measured after 72 hrs by spectramax fluorescence microplate reader analysis

O=C(CN1CCCC1)Nc1ccc(Cc2ccc(NC(=O)CN3CCCC3)cc2)cc1
Activity [1]: 50%
Cell viability (% of control) [2]: 69%
Cell viability relative to control [3]: 85%
Activity [4]: 13%
Activity [5]: 103%
Activity [6]: 127%
Activity [7]: 7.8 µM
Activity [8]: inactive
EC50 [9]: 2.5 µM

O=C(Cn1ccnc1)Nc1ccc2[nH]c3ccc(NC(=O)Cn4ccnc4)cc3c2c1
Activity [1]: 77%
Cell viability (% of control) [2]: 89%
Cell viability relative to control [3]: 100%
Activity [4]: 74%
Activity [5]: 98%
Activity [6]: 120%

O=C(CN1CCOCC1)Nc1ccc2[nH]c3ccc(NC(=O)CN4CCOCC4)cc3c2c1
Activity [1]: 84%
Cell viability (% of control) [2]: 86%
Cell viability relative to control [3]: 101%
Activity [4]: 59%
Activity [5]: 102%
Activity [6]: 96%

O=C(CN1CCCCC1)Nc1ccc2[nH]c3ccc(NC(=O)CN4CCCCC4)cc3c2c1
Activity [1]: 69%
Cell viability (% of control) [2]: 76%
Cell viability relative to control [3]: 81%
Activity [4]: 44%
Activity [5]: 105%
Activity [6]: 109%

O=C(CN1CCN(c2ccccc2)CC1)Nc1ccc2[nH]c3ccc(NC(=O)CN4CCN(c5ccccc5)CC4)cc3c2c1
Activity [1]: 63%
Cell viability (% of control) [2]: 73%
Cell viability relative to control [3]: 71%
Activity [4]: 134%
Activity [5]: 136%
Activity [6]: 124%

CCN(CC)CC(=O)Nc1ccc2[nH]c3ccc(NC(=O)CN(CC)CC)cc3c2c1
EC50 [10]: 2.25 µM
Activity [1]: 103%
Cell viability (% of control) [2]: 99%
Cell viability relative to control [3]: 108%
Activity [4]: 31%
Activity [5]: 57%
Activity [6]: 84%
Activity [8]: inactive
EC50 [9]: 8 µM

O=C(CN1CCCC1)Nc1ccc2[nH]c3ccc(NC(=O)CN4CCCC4)cc3c2c1
Activity [1]: 71%
Cell viability (% of control) [2]: 85%
Cell viability relative to control [3]: 118%
Activity [4]: 27%
Activity [5]: 103%
Activity [6]: 148%
Activity [7]: 7.4 µM
Activity [11]: Dose-Dependent Effect

CN1CCN(CC(=O)Nc2ccc3[nH]c4ccc(NC(=O)CN5CCN(C)CC5)cc4c3c2)CC1
Activity [1]: 47%
Cell viability (% of control) [2]: 70%
Cell viability relative to control [3]: 99%
Activity [4]: 28%
Activity [5]: 46%
Activity [6]: 85%

O=C(CN1CCCC1)Nc1ccc2[nH]c3ccccc3c2c1
Activity [1]: 29%
Cell viability (% of control) [2]: 72%
Cell viability relative to control [3]: 83%
Activity [4]: 26%
Activity [5]: 75%
Activity [6]: 78%

CC(C)N(CC(=O)Nc1ccc2[nH]c3ccc(NC(=O)CN(C(C)C)C(C)C)cc3c2c1)C(C)C
Activity [1]: 61%
Cell viability (% of control) [2]: 75%
Cell viability relative to control [3]: 92%
Activity [4]: 24%
Activity [5]: 39%
Activity [6]: 73%

CN(C)CC(=O)Nc1ccc2[nH]c3ccc(NC(=O)CN(C)C)cc3c2c1
Activity [12]: Active
inhibition [13]: Active
inhibition [14]: inactive
Activity [15]: inactive
inhibition [16]: inactive
inhibition [17]: inactive
EC50 [10]: 1.35 µM
Activity [1]: 95%
Cell viability (% of control) [2]: 99%
Cell viability relative to control [3]: 111%
Activity [4]: 17%
Activity [5]: 47%
Activity [6]: 130%
Activity [8]: inactive
EC50 [9]: 6.6 µM
EC50 [18]: 33.5 µM
EC50 [19]: 7.3 µM
TIME [20]: 21.5 h
TIME [21]: 5 h
TIME [22]: 9.5 h
